{
  "source": "ChEMBL document CHEMBL3352597",
  "about": "“Heck products of parthenolide and melampomagnolide-B as anticancer modulators that modify cell cycle progression” (Eur J Med Chem, 2014)",
  "system": "Oocyte",
  "assay": "Induction of immature stage VI Xenopus oocyte maturation assessed as stimulation of progesterone-mediated maturation measured as germinal vesicle (nuclear) breakdown at 100 uM after overnight incubation",
  "type": "functional, cell-based",
  "method_in_brief": "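Oocytes (20 per well) pre-treated overnight with compound (100 μM final, DMSO) or DMSO vehicle, then stimulated with 2 μg/ml progesterone. GVBD (animal-pole white spot) scored at the time 50% of DMSO controls reach GVBD. Rate relative to control: 1.0 means no difference, above 1.0 acceleration, below 1.0 delay, 0.0 no maturation. Differences over 20% followed up.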",
  "note": "The source made the active and inactive calls. No cut-off for these calls is given here.",
  "data": [
    {"compound": "C[C@@]12CC/C=C(/CO)CC[C@@H]3/C(=C\\c4ccc(N)cc4)C(=O)O[C@@H]3[C@@H]1O2", "values": [
      {"measurement": "Activity", "result": "Active"}
    ]}
  ]
}
